Data as given in ChEMBL document CHEMBL1811814, “Synthesis and evaluation of indole, pyrazole, chromone and pyrimidine based conjugates for tumor growth inhibitory activities--development of highly efficacious cytotoxic agents” (Eur J Med Chem, 2010).

Key:
Type in all cases: functional
Set-up in all cases: scale not given: the % may be the effect or the level left
CCRF-CEM = assay: Growth inhibition of human CCRF-CEM cells assessed tumor cell growth at 10^-5 M
Method in brief: (§1)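 NCI 60-human-tumor-cell-line panel screen. Each compound was tested at a single concentration of 10^-5 M, and percent growth of tumor cells was recorded for each cell line. Growth inhibition was expressed from these percent-growth values.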

CAKI-1 = assay: Growth inhibition of human Caki1 cells assessed tumor cell growth at 10^-5 M; method in brief: as §1
EKVX = assay: Growth inhibition of human EKVX cells assessed tumor cell growth at 10^-5 M; method in brief: as §1
M14 = assay: Growth inhibition of human M14 cells assessed tumor cell growth at 10^-5 M; method in brief: as §1
NCI/ADR-RES = assay: Growth inhibition of human NCI/ADR-RES cells assessed tumor cell growth at 10^-5 M; method in brief: as §1
OVCAR-8 = assay: Growth inhibition of human OVCAR8 cells assessed tumor cell growth at 10^-5 M; method in brief: as §1
NCI-H460 = assay: Growth inhibition of human NCI-H460 cells assessed tumor cell growth at 10^-5 M; method in brief: as §1
UACC-257 = assay: Growth inhibition of human UACC257 cells assessed tumor cell growth at 10^-5 M
Method in brief: (§2)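 Single-dose screen at 10^-5 M across the 60 human tumor cell line panel, run to NCI standards. The value is the percent growth of each cell line in the presence of compound. Compounds active at this dose moved on to five-concentration testing (10^-4 to 10^-8 M).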

NCI-H23 = assay: Growth inhibition of human NCI-H23 cells assessed tumor cell growth at 10^-5 M; method in brief: as §1
MDA-MB-231 = assay: Growth inhibition of human MDA-MB-231 cells assessed tumor cell growth at 10^-5 M; method in brief: as §1
HCT-15 = assay: Growth inhibition of human HCT15 cells assessed tumor cell growth at 10^-5 M; method in brief: as §1
RXF 393 = assay: Growth inhibition of human RXF393 cells assessed tumor cell growth at 10^-5 M; method in brief: as §1
MDA-MB-435 = assay: Growth inhibition of human MDA-MB-435 cells assessed tumor cell growth at 10^-5 M; method in brief: as §1
COLO 205 = assay: Growth inhibition of human COLO205 cells assessed tumor cell growth at 10^-5 M; method in brief: as §1
[1] = Growth inhibition of human […] cells assessed tumor cell growth at 10^-5 M; method in brief: as §1
DU-145 = assay: Growth inhibition of human DU145 cells assessed tumor cell growth at 10^-5 M; method in brief: as §1
NCI-H322M = assay: Growth inhibition of human NCI-H322M cells assessed tumor cell growth at 10^-5 M; method in brief: as §1
MDA-MB-468 = assay: Growth inhibition of human MDA-MB-468 cells assessed tumor cell growth at 10^-5 M; method in brief: as §1
HCT-116 = assay: Growth inhibition of human HCT116 cells assessed tumor cell growth at 10^-5 M; method in brief: as §1
HOP-62 = assay: Growth inhibition of human HOP62 cells assessed tumor cell growth at 10^-5 M; method in brief: as §1
OVCAR-3 = assay: Growth inhibition of human OVCAR3 cells assessed tumor cell growth at 10^-5 M; method in brief: as §1
T47D = assay: Growth inhibition of human T47D cells assessed tumor cell growth at 10^-5 M; method in brief: as §2
ACHN = assay: Growth inhibition of human ACHN cells assessed tumor cell growth at 10^-5 M; method in brief: as §1
UO-31 = assay: Growth inhibition of human UO31 cells assessed tumor cell growth at 10^-5 M; method in brief: as §2
BT-549 = assay: Growth inhibition of human BT549 cells assessed tumor cell growth at 10^-5 M; method in brief: as §1
SK-MEL-2 = assay: Growth inhibition of human SK-MEL-2 cells assessed tumor cell growth at 10^-5 M; method in brief: as §1
SNB-19 = assay: Growth inhibition of human SNB19 cells assessed tumor cell growth at 10^-5 M; method in brief: as §2
SK-OV-3 = assay: Growth inhibition of human SKOV3 cells assessed tumor cell growth at 10^-5 M; method in brief: as §1
U-251 = assay: Growth inhibition of human U251 cells assessed tumor cell growth at 10^-5 M; method in brief: as §2
SNB-75 = assay: Growth inhibition of human SNB75 cells assessed tumor cell growth at 10^-5 M; method in brief: as §2
NCI-H226 = assay: Growth inhibition of human NCI-H226 cells assessed tumor cell growth at 10^-5 M; method in brief: as §1
SK-MEL-5 = assay: Growth inhibition of human SK-MEL-5 cells assessed tumor cell growth at 10^-5 M; method in brief: as §1
Malme-3M = assay: Growth inhibition of human MALME-3M cells assessed tumor cell growth at 10^-5 M; method in brief: as §1
SF-539 = assay: Growth inhibition of human SF539 cells assessed tumor cell growth at 10^-5 M; method in brief: as §1
OVCAR-4 = assay: Growth inhibition of human OVCAR4 cells assessed tumor cell growth at 10^-5 M; method in brief: as §1
A549 = assay: Growth inhibition of human A549 cells assessed tumor cell growth at 10^-5 M; method in brief: as §1
UACC-62 = assay: Growth inhibition of human UACC62 cells assessed tumor cell growth at 10^-5 M; method in brief: as §2
SF-295 = assay: Growth inhibition of human SF295 cells assessed tumor cell growth at 10^-5 M; method in brief: as §1
HOP-92 = assay: Growth inhibition of human HOP92 cells assessed tumor cell growth at 10^-5 M; method in brief: as §1
SF-268 = assay: Growth inhibition of human SF268 cells assessed tumor cell growth at 10^-5 M; method in brief: as §1
LOX IMVI = assay: Growth inhibition of human LOXIMVI cells assessed tumor cell growth at 10^-5 M; method in brief: as §1
786-0 = assay: Growth inhibition of human 786-0 cells assessed tumor cell growth at 10^-5 M; method in brief: as §1
MCF7 = assay: Growth inhibition of human MCF7 cells assessed tumor cell growth at 10^-5 M; method in brief: as §1
HL-60(TB) = assay: Growth inhibition of human HL-60(TB) cells assessed tumor cell growth at 10^-5 M
Method in brief: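 HL-60(TB), part of the 60-line panel, tested at a single concentration of 10^-5 M. The read-out is percent tumor cell growth relative to untreated growth.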

K562 = assay: Growth inhibition of human K562 cells assessed tumor cell growth at 10^-5 M; method in brief: as §1
HCC 2998 = assay: Growth inhibition of human HCC2998 cells assessed tumor cell growth at 10^-5 M; method in brief: as §1
SN12C = assay: Growth inhibition of human SN12C cells assessed tumor cell growth at 10^-5 M; method in brief: as §1
KM12 = assay: Growth inhibition of human KM12 cells assessed tumor cell growth at 10^-5 M; method in brief: as §1
A498 = assay: Growth inhibition of human A498 cells assessed tumor cell growth at 10^-5 M; method in brief: as §1
OVCAR-5 = assay: Growth inhibition of human OVCAR5 cells assessed tumor cell growth at 10^-5 M; method in brief: as §1
MOLT-4 = assay: Growth inhibition of human MOLT4 cells assessed tumor cell growth at 10^-5 M; method in brief: as §1
HT-29 = assay: Growth inhibition of human HT-29 cells assessed tumor cell growth at 10^-5 M; method in brief: as §1
SK-MEL-28 = assay: Growth inhibition of human SK-MEL-28 cells assessed tumor cell growth at 10^-5 M; method in brief: as §1
TK-10 = assay: Growth inhibition of human TK10 cells assessed tumor cell growth at 10^-5 M; method in brief: as §2
[2] = Growth inhibition of human Hs 578T cells assessed tumor cell growth at 10^-5 M; method in brief: as §1
SW-620 = assay: Growth inhibition of human SW620 cells assessed tumor cell growth at 10^-5 M; method in brief: as §2
NCI-H522 = assay: Growth inhibition of human NCI-H522 cells assessed tumor cell growth at 10^-5 M; method in brief: as §1

CC1=NN(c2cccc(Cl)c2)C(=O)/C1=C\c1c[nH]c2ccccc12
Activity (CCRF-CEM): 142.91%
Activity (CAKI-1): 155.88%
Activity (EKVX): 79.28%
Activity (M14): 99.91%
Activity (NCI/ADR-RES): 101.48%
Activity (OVCAR-8): 107.69%
Activity (NCI-H460): 109.9%
Activity (UACC-257): 122.98%
Activity (NCI-H23): 117.91%
Activity (MDA-MB-231): 72.74%
Activity (HCT-15): 103.61%
Activity (RXF 393): 99.54%
Activity (MDA-MB-435): 108.89%
Activity (COLO 205): 122.84%
Activity [1]: 103.27%
Activity (DU-145): 121.25%
Activity (NCI-H322M): 106.34%
Activity (MDA-MB-468): 104.9%
Activity (HCT-116): 101.89%
Activity (HOP-62): 83.26%
Activity (OVCAR-3): 105.19%
Activity (T47D): 83.89%
Activity (ACHN): 84.34%
Activity (UO-31): 88.75%
Activity (BT-549): 117.3%
Activity (SK-MEL-2): 120.43%
Activity (SNB-19): 111.33%
Activity (SK-OV-3): 99.61%
Activity (U-251): 103.49%
Activity (SNB-75): 91.42%
Activity (NCI-H226): 76.77%
Activity (SK-MEL-5): 102.28%
Activity (Malme-3M): 114.52%
Activity (SF-539): 100.44%
Activity (OVCAR-4): 104.32%
Activity (A549): 109.06%
Activity (UACC-62): 83.26%
Activity (SF-295): 116.2%
Activity (HOP-92): 72.8%
Activity (SF-268): 107.91%
Activity (LOX IMVI): 99.88%
Activity (786-0): 98.46%
Activity (MCF7): 76.22%
Activity (HL-60(TB)): 124.41%
Activity (K562): 128.85%
Activity (HCC 2998): 88.48%
Activity (SN12C): 200.78%
Activity (KM12): 106.96%
Activity (A498): 100.75%
Activity (OVCAR-5): 98.5%
Activity (MOLT-4): 159.76%
Activity (HT-29): 114.3%

CC1=NN(c2cccc(Cl)c2)C(=O)/C1=C\c1cn(S(=O)(=O)c2ccc(C)cc2)c2ccccc12
Activity (CCRF-CEM): 134.54%
Activity (CAKI-1): 87.81%
Activity (EKVX): 97.98%
Activity (M14): 82.05%
Activity (NCI/ADR-RES): 85.11%
Activity (OVCAR-8): 107.68%
Activity (NCI-H460): 119.39%
Activity (UACC-257): 114.55%
Activity (NCI-H23): 83.92%
Activity (SK-MEL-28): 125.16%
Activity (MDA-MB-231): 85.37%
Activity (HCT-15): 105.27%
Activity (TK-10): 166.55%
Activity (RXF 393): 137.02%
Activity [2]: 115.57%
Activity (MDA-MB-435): 105.48%
Activity (COLO 205): 142.35%
Activity [1]: 113.1%
Activity (SW-620): 98.36%
Activity (DU-145): 114.18%
Activity (NCI-H322M): 105.18%
Activity (MDA-MB-468): 118.75%
Activity (HCT-116): 88.23%
Activity (HOP-62): 62.28%
Activity (OVCAR-3): 110.25%
Activity (T47D): 91.46%
Activity (ACHN): 97.51%
Activity (NCI-H522): 107.2%
Activity (UO-31): 78.22%
Activity (BT-549): 111.59%
Activity (SK-MEL-2): 113.68%
Activity (SNB-19): 114.11%
Activity (SK-OV-3): 105.37%
Activity (U-251): 102.73%
Activity (SNB-75): 89.33%
Activity (NCI-H226): 79.93%
Activity (SK-MEL-5): 105.66%
Activity (Malme-3M): 114.11%
Activity (SF-539): 114%
Activity (OVCAR-4): 103.09%
Activity (A549): 108.98%
Activity (UACC-62): 86.46%
Activity (SF-295): 114.23%
Activity (SF-268): 103.69%
Activity (LOX IMVI): 97.36%
Activity (786-0): 94.95%
Activity (MCF7): 113.07%
Activity (HL-60(TB)): 114.07%
Activity (K562): 138.24%
Activity (HCC 2998): 88.49%
Activity (SN12C): 97.46%
Activity (KM12): 109.5%
Activity (A498): 117.06%
Activity (OVCAR-5): 88.09%
Activity (MOLT-4): 173.14%
Activity (HT-29): 122.1%
